In ChEMBL document CHEMBL1125303, “Truncated, branched, and/or cyclic analogues of neuropeptide Y: importance of the pancreatic peptide fold in the design of specific Y2 receptor ligands” (J Med Chem, 1992):
Positions of bridges follow the written chain, without caps; N, C: chain ends. Non-standard residues stand in square brackets, D forms with d. Residues, ends and D or L forms follow the SMILES beside them. Orn = NCCC[C@H](N)C(=O)O; Dap = NC[C@H](N)C(=O)O

Experiments:
[1] = target: T1, Neuropeptide Y receptor type 1 (Homo sapiens, UniProt P25929); experiment: Displacement of l25I-PYY from Neuropeptide Y receptor type 1 of human neuroblastoma SK-N-MC cells; assay type: cell-based
T1 sequence (P25929 whole entry): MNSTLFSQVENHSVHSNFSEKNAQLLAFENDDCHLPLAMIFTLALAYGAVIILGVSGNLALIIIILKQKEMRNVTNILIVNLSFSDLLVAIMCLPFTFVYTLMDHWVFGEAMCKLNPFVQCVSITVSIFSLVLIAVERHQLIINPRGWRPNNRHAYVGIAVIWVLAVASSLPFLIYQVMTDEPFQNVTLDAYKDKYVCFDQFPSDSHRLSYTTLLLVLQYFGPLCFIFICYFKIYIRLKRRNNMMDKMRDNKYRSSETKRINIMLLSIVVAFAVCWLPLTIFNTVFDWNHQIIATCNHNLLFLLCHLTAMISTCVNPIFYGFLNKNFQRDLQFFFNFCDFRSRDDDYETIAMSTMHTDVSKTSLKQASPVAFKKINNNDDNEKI
Procedure, shortened: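 Intact SK-N-MC cells (Y1) were grown in MEM with 10% FCS, then plated at 10⁶ cells/well on poly(Lys-Ala)-coated wells and used after 2 days. Cells were washed cold, lysed and gamma-counted. Triplicates; Kd fitted with LIGAND.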

[2] = target: T2, Neuropeptide Y receptor type 2 (Homo sapiens, UniProt P49146); experiment: Displacement of l25I-PYY from Neuropeptide Y receptor type 2 of human neuroblastoma SK-N-BE cells; assay type: cell-based
T2 sequence (P49146 whole entry): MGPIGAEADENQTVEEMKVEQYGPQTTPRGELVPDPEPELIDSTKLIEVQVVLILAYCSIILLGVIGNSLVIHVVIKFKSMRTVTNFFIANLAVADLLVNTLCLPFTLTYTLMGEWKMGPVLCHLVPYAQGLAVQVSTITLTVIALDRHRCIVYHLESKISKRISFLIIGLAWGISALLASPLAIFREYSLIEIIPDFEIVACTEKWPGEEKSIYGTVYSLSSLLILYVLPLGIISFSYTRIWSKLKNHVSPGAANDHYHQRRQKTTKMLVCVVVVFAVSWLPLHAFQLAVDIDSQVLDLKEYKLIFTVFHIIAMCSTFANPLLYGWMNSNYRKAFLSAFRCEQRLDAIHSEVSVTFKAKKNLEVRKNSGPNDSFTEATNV
Procedure, shortened: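 Intact SK-N-BE(2) cells (Y2) were grown in DME:F12 with 10% FCS, then plated at 10⁶ cells/well on poly(Lys-Ala)-coated wells and used after 1 day. Cells were washed cold, lysed and gamma-counted. Triplicates; Kd fitted with LIGAND.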

Row | Kd ([1]; sk-n-mc) | Kd ([2]; sk-n-be) | Kd [1] | Kd [2] | SMILES
1 | > 1 µM | 0.0036 µM | – | – | CC[C@H](C)[C@H](NC(=O)[C@H](CC(C)C)NC(=O)[C@H](CC(N)=O)NC(=O)[C@@H](NC(=O)[C@H]1CNC(=O)CC[C@H](NC(=O)[C@@H](N)Cc2ccc(O)cc2)C(=O)N[C@@H](CO)C(=O)N[C@@H](CCCCN)C(=O)N2CCC[C@H]2C(=O)N[C@H](C)C(=O)N[C@@H](CC(C)C)C(=O)N[C@@H](CCCNC(=N)N)C(=O)N[C@@H](Cc2cnc[nH]2)C(=O)N1)[C@@H](C)CC)C(=O)N[C@H](C(=O)N[C@@H](CCCNC(=N)N)C(=O)N[C@@H](CCC(N)=O)C(=O)N[C@@H](CCCNC(=N)N)C(=O)N[C@@H](Cc1ccc(O)cc1)C(N)=O)[C@@H](C)O
2 | – | – | > 1 µM | > 1 µM | CC[C@H](C)[C@@H]1NC(=O)[C@H](Cc2ccc(O)cc2)NC(=O)[C@@H](C)NC(=O)[C@@H]2CCCN2C(=O)[C@@H](N)CCC(=O)NC[C@H](C(=O)N[C@H](C(=O)N[C@H](C(=O)N[C@@H](CCCNC(=N)N)C(=O)N[C@@H](CCC(N)=O)C(=O)N[C@@H](CCCNC(=N)N)C(=O)N[C@@H](Cc2ccc(O)cc2)C(N)=O)[C@@H](C)O)[C@@H](C)CC)NC(=O)[C@H](CC(N)=O)NC1=O
3 | – | – | > 1 µM | – | CC[C@H](C)[C@H](NC(=O)[C@H](Cc1ccc(O)cc1)NC(=O)[C@H](Cc1c[nH]cn1)NC(=O)[C@H](CCCNC(=N)N)NC(=O)[C@H](CC(C)C)NC(=O)[C@H](C)NC(=O)[C@H](CO)NC(=O)[C@H](Cc1ccc(O)cc1)NC(=O)[C@H](Cc1ccc(O)cc1)NC(=O)[C@H](CCCNC(=N)N)NC(=O)[C@H](C)N)C(=O)N[C@@H](CC(N)=O)C(=O)N[C@@H](CC(C)C)C(=O)N[C@H](C(=O)N[C@H](C(=O)N[C@H]1CCCCNC(=O)CC[C@@H](C(N)=O)NC(=O)[C@H](CCCNC(=N)N)NC(=O)[C@H](CCC(N)=O)NC1=O)[C@@H](C)O)[C@@H](C)CC (H-ARYYSALRHYINLITKQRE-NH2; lactam 16-19)
4 | > 1 µM | 0.95 µM | – | – | CC[C@H](C)[C@H](NC(=O)[C@H](Cc1ccc(O)cc1)NC(=O)[C@H](Cc1cnc[nH]1)NC(=O)[C@H](CCCNC(=N)N)NC(=O)[C@H](CC(C)C)NC(=O)[C@H](C)NC(=O)[C@H](CO)NC(=O)[C@H](Cc1ccc(O)cc1)NC(=O)[C@H](Cc1ccc(O)cc1)NC(=O)[C@H](CCCNC(=N)N)NC(=O)[C@H](C)N)C(=O)N[C@@H](CC(N)=O)C(=O)N[C@H]1CCCNC(=O)CC[C@@H](C(=O)N[C@@H](CCCNC(=N)N)C(=O)N[C@@H](Cc2ccc(O)cc2)C(N)=O)NC(=O)[C@H](CCCNC(=N)N)NC(=O)[C@H]([C@@H](C)O)NC(=O)[C@H]([C@@H](C)CC)NC1=O (H-ARYYSALRHYIN[Orn]ITRERY-NH2; lactam 13-17)

The next lines start with the compound.

Row | SMILES | Kd ([1]; sk-n-mc) | Kd ([2]; sk-n-be) | Kd [1] | Kd [2]
5 | CC[C@H](C)[C@H](NC(=O)[C@H](Cc1ccc(O)cc1)NC(=O)[C@@H](C)NC(=O)[C@@H]1CCCN1C(=O)[C@@H](N)Cc1ccc(O)cc1)C(=O)N[C@@H](CC(N)=O)C(=O)N[C@@H](CC(C)C)C(=O)N[C@H](C(=O)N[C@H](C(=O)N[C@@H](CCCN=C(N)N)C(=O)N[C@@H](CCC(N)=O)C(=O)N[C@@H](CCCN=C(N)N)C(=O)N[C@@H](Cc1ccc(O)cc1)C(N)=O)[C@@H](C)O)[C@@H](C)CC | – | 0.12 µM | – | –
6 | CC[C@H](C)[C@@H]1NC(=O)[C@H](Cc2ccc(O)cc2)NC(=O)[C@H](Cc2c[nH]cn2)NC(=O)[C@H](CCCNC(=N)N)NC(=O)[C@H](CC(C)C)NC(=O)[C@@H](C)NC(=O)[C@@H]2CCCN2C(=O)[C@H](CCCCN)NC(=O)[C@H](CO)NC(=O)[C@@H](NC(=O)[C@@H](N)Cc2ccc(O)cc2)CCC(=O)NC[C@H](C(=O)N[C@H](C(=O)N[C@H](C(=O)N[C@@H](CCCNC(=N)N)C(=O)N[C@@H](CCC(N)=O)C(=O)N[C@@H](CCCNC(=N)N)C(=O)N[C@@H](Cc2ccc(O)cc2)C(N)=O)[C@@H](C)O)[C@@H](C)CC)NC(=O)[C@H](CC(N)=O)NC1=O | > 1 µM | – | – | –
7 | CC[C@H](C)[C@H](NC(=O)[C@H](Cc1ccc(O)cc1)NC(=O)[C@H](Cc1c[nH]cn1)NC(=O)[C@H](CCCN=C(N)N)NC(=O)[C@H](CC(C)C)NC(=O)[C@H](C)NC(=O)[C@H](CO)NC(=O)[C@H](Cc1ccc(O)cc1)NC(=O)[C@H](Cc1ccc(O)cc1)NC(=O)[C@H](CCCN=C(N)N)NC(=O)[C@H](C)N)C(=O)N[C@@H](CC(N)=O)C(=O)N[C@H]1CCCCNC(=O)CC[C@@H](C(=O)N[C@@H](CCCN=C(N)N)C(=O)N[C@@H](Cc2ccc(O)cc2)C(N)=O)NC(=O)[C@H](CCCN=C(N)N)NC(=O)[C@H]([C@@H](C)O)NC(=O)[C@H]([C@@H](C)CC)NC1=O (H-ARYYSALRHYINKITRERY-NH2; lactam 13-17) | > 1 µM | 0.36 µM | – | –
8 | CC[C@H](C)[C@H](NC(=O)[C@H](Cc1ccc(O)cc1)NC(=O)[C@H](Cc1cnc[nH]1)NC(=O)[C@H](CCCNC(=N)N)NC(=O)[C@H](CC(C)C)NC(=O)[C@H](C)NC(=O)[C@H](CO)NC(=O)[C@H](Cc1ccc(O)cc1)NC(=O)[C@H](Cc1ccc(O)cc1)NC(=O)[C@H](CCCNC(=N)N)NC(=O)[C@H](C)N)C(=O)N[C@@H](CC(N)=O)C(=O)N[C@H]1CNC(=O)CC[C@@H](C(=O)N[C@@H](CCCNC(=N)N)C(=O)N[C@@H](Cc2ccc(O)cc2)C(N)=O)NC(=O)[C@H](CCCNC(=N)N)NC(=O)[C@H]([C@@H](C)O)NC(=O)[C@H]([C@@H](C)CC)NC1=O (H-ARYYSALRHYIN[Dap]ITRERY-NH2; lactam 13-17) | > 1 µM | 0.59 µM | – | –
